Source: PubChem BioAssay
UBC9 SUMO inh – inhibitors of human SUMOylation (UBC9); HTRF SUMOylation assay, SAE1/SAE2 + UBC9, in vitro; inhibition, % at 35 µM; 0.36% of 290,000 active; in the data active = inhibition above about 50%, passing the limit was not always enough
Target sequence (P63279 whole entry, looked up): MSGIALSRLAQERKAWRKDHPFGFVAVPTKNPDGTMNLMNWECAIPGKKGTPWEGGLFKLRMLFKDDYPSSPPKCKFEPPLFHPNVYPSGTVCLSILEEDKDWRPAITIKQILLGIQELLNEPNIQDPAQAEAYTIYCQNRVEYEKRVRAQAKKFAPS
Neddyl block – inhibitors of human cullin neddylation. P61081+Q13564. TR-FRET cullin neddylation, biochemical. inhibition, % at 25 µM. 0.58% of 360,000 active; in the data active = inhibition above about 36%
Fh CTSL1 inh – counter-screen for PFM18AAP inhibitors: inhibitors of F. hepatica cathepsin L1 | 0.49% of 300,000 active | inhibition, % at 5.96 µM | recombinant F. hepatica cathepsin L1, Z-Leu-Arg-MCA fluorescence;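 active = inhibition above the mean of all tested compounds plus 3 SD, set per screening campaign, cut at about 17% in these data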;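 note: 0% = plate median of test compound wells and 100% = 1 µM Z-Phe-Ala-diazomethylketone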
UCH37 DUB inh – blocks the human deubiquitinase UCH37; Q9Y5K5; purified proteasome/UCH37, Ub-AMC cleavage fluorescence; inhibition, % (concentration not given with the values); 0.33% of 330,000 active;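 active = mean inhibition over replicate wells above about 20%, limit read from the data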;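 note: 0% = compound-free wells with enzyme and 100% = wells lacking proteasome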
Target sequence (Q9Y5K5 whole entry, looked up): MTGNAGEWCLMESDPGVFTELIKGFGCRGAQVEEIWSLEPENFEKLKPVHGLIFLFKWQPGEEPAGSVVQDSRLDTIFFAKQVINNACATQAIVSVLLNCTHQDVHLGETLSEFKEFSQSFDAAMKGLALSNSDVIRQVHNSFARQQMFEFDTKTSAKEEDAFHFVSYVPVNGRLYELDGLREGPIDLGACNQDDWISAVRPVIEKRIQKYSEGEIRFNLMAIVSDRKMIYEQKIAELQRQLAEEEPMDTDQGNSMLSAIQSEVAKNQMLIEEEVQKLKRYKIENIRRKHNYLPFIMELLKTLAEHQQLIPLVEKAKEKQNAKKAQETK
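Schedule: 30 min plus 25 min, room temperature / Material: human UCH37 within purified proteasomes / Technique: AMC fluorescence intensity at 355/460 nm / Buffer or medium: pH 7.4 Tris-HCl (50 mM) with ovalbumin, ATP-MgCl2, DTT / Controls: wells without proteasome as full block, compound-free enzyme plus substrate as uninhibited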
An asterisk follows results filed as active; x = no result shown. Only some compounds are listed: those with a hit (about 1.4% of all), similar ones and a draw of the others.

SMILES | UBC9 SUMO inh | Neddyl block | Fh CTSL1 inh | UCH37 DUB inh
Cc1cccc(C(=O)ON=C2CCS(=O)(=O)c3sccc32)c1 | x | x | x | 4
O=C(NCc1ccccn1)C(=NO)c1ccccc1 | x | x | x | 6
Cc1ccc(CNC(=O)c2cc3c(=O)n4ccccc4nc3n(Cc3ccco3)c2=N)cc1 | 20 | x | -2 | -33
COc1cc(C=NNC(=S)Nc2cccc(C(=O)O)c2)cc(OC)c1OC | x | x | x | 12
CCN(CC)Cc1c(O)ccc2c(=O)c(Oc3ccccc3OC)coc12 | 52* | x | 1 | -184
O=C(CCc1nc2ccccc2[nH]c1=O)NN=Cc1ccccc1 | x | x | x | -25
Cn1c2ccccc2c2c(C(=O)N3CCN(c4ccccn4)CC3)cn(C3CCCC3)c(=O)c21 | -20 | 16 | 1 | -28
C/C(=N\NC(=O)c1cc2ccccc2cc1O)c1ccc(C)o1 | -1 | 40* | 6 | x
CCOC(=O)C(C)C(C)=NNC(=O)CCC(=O)Nc1cc(C)ccc1C (stereo not given) | x | x | x | 0
COc1cc(C=NNC(=O)Cn2nc([N+](=O)[O-])cc2C)cc(Br)c1OCc1ccccc1 | x | x | x | 5
CSc1nc(N(C)CCO)c2sc3nc(-c4ccco4)c4c(c3c2n1)CCC4 | 39 | -3 | 22* | -10
N#CC12COC3(CCCCC3C1(C#N)C#N)OC2=N (stereo not given) | 13 | 45* | 1 | -10
O=c1c(=Nc2ccccc2O)c(=O)c2ccccc12 | 91 | -17 | 33* | x
CCOC(=O)Cn1cc(C=NNC(=O)CC#N)c2ccccc21 | x | x | x | 2
O=C(O)c1ccc2c(=O)n3c(nc2c1)/C(=C/c1ccc(Cl)cc1Cl)CC3 | 11 | x | 0 | -115
O=C(c1cc2nc(-c3ccco3)cc(C(F)(F)F)n2n1)N1CCN(c2ccccc2)CC1 | 3 | 9 | 1 | 2
COc1ccc(CCNC(=O)Oc2ccccc2)cc1OC | 22 | 3 | 18* | 3
CC(C)C(NS(=O)(=O)c1ccc2c(c1)oc(=O)n2C)C(=O)N1CCN(Cc2ccccc2)CC1 (stereo not given) | 16 | -2 | 47* | 3
O=C(CCl)N1CCN(S(=O)(=O)c2ccc3ccccc3c2)CC1 | 9 | -12 | 19* | 4
O=[N+]([O-])c1ccc(N2CCCCC2)s1 | -3 | -132 | 3 | 20*
Cc1ccc2ccc(C(Nc3cccc(C(F)(F)F)c3)c3cccnc3)c(O)c2n1 (stereo not given) | -61 | 48* | 1 | 3
CCC1CCCN1Cn1cnc2c([nH]c3ccc(C)cc32)c1=O (stereo not given) | 5 | x | -3 | -182
CC1CCCN(c2cc(N(C)CCO)c([N+](=O)[O-])c3nonc23)C1 (stereo not given) | -4 | -71 | 11 | 22*
Nn1cnnc1NN=Cc1ccc(-c2ccccc2[N+](=O)[O-])o1 | x | x | x | 17
O=C(NC1CCCN(CCc2ccccc2)C1)c1c(F)cccc1F (stereo not given) | -4 | 4 | 1 | -1
SMILES | UBC9 SUMO inh | Neddyl block | Fh CTSL1 inh | UCH37 DUB inh
COc1cc(/C=N/NC(=O)c2ccc(CN3C(=O)c4cccc5cccc3c45)cc2)cc(OC)c1O | 8 | 44* | 7 | x
CCCCNc1c2c3c(cccc3n(C)c1=O)C(=O)c1ccccc1-2 | 25 | -150 | 3 | -8
CCC(C(=O)OCC(=O)c1c(N)n(CC(C)C)c(=O)n(C)c1=O)c1ccccc1 (stereo not given) | x | 16 | 0 | -1
O=C(NCc1ccco1)Nc1ccc2nsnc2c1 | 26 | 50* | 6 | -34
Cc1ccccc1-c1n[nH]c(=S)n1/N=C/C=C/c1ccco1 | 47 | 60* | 6 | x
CCn1ncc(C=NNC(=O)c2cc(-c3ccc(C)cc3C)nc3ccccc23)c1C | x | x | x | -1
COc1ccc(CSc2nncn2N)cc1Br | 9 | 3 | 19* | 0
COc1cc([N+](=O)[O-])cc(C=NNC(=O)C(O)(c2ccccc2)c2ccccc2)c1O | x | x | x | 12
COC(=O)CN1C(=O)COc2ccc(Cl)cc21 | 12 | -8 | 5 | 2
O=C(COC(=O)c1cccc2ccccc12)NCC1CCCO1 (stereo not given) | 7 | 5 | -1 | -21
CCOc1cc(C=NNc2cc(C)nc(-n3nc(C)cc3C)n2)ccc1O | x | x | x | 3
Cc1ccc(S(=O)(=O)CCC(=O)c2ccc(F)cc2)cc1 | 11 | -7 | 43* | 2
O=C1c2ccccc2-c2n[nH]c3cccc1c23 | x | 42* | x | -57
COc1cc([N+](=O)[O-])cc(/C=C2/SC(=S)N(Cc3ccccc3)C2=O)c1O | 46 | -33 | 0 | 21*
C=C(C)C(=O)O[C@H]1CC(C)=CC(=O)C=C(C)[C@H](O)[C@@H]2OC(=O)C(=C)[C@@H]21 | x | x | x | -4
N#CC1(C#N)COC23CCCCC2C1(C#N)C(=N)O3 (stereo not given) | 39 | 42* | 2 | -21
O=C(NN=Cc1cccnc1)c1ccc(CN2c3cccc4cccc(c34)S2(=O)=O)cc1 | x | x | x | -42
COc1ccc(C2CC(c3cccs3)=NN2C(=O)CCl)cc1OC (stereo not given) | 13 | 38 | 58* | x
CC1OC23CCCCC2C(C#N)(C(=N)O3)C1(C#N)C#N (stereo not given) | 20 | 24 | -2 | -3
Cn1cc(C=NNC(N)=S)c2ccccc21 | x | x | x | 13
Cc1ccc(NC2=C(Cl)C(=O)OC2OC(=O)c2ccco2)cc1C (stereo not given) | 15 | -4 | 54* | 3
O=C1c2ccccc2C(=O)C12OC2c1ccc(Cl)cc1 (stereo not given) | x | x | 17* | x
O=C(CSc1nccn1-c1ncc(C(F)(F)F)cc1Cl)c1ccc(Cl)cc1 | -9 | 15 | 2 | 31*
C/C(C=NNC(=O)c1cc(C(C)C)[nH]n1)=C\c1ccccc1 | x | x | x | 7
Nn1cnnc1N/N=C\c1ccc(-c2ccccc2[N+](=O)[O-])o1 | 98* | -7 | x | x
SMILES | UBC9 SUMO inh | Neddyl block | Fh CTSL1 inh | UCH37 DUB inh
Nc1ccc2nn(-c3cccc4ccccc34)nc2c1 | 58* | x | -4 | -245
O=C(CSc1nc2nc(-c3cccs3)cc(C(F)(F)F)c2c(=O)[nH]1)Nc1ccc(F)c(F)c1 | 56* | -32 | 4 | -214
COc1cc(C(=O)Nc2ccc(C(F)(F)F)cc2)ccc1OCC(=O)N1CCOCC1 | x | 4 | x | 1
S=C(NN=Cc1ccccc1)N1CCOCC1 | x | x | x | 6
O=S1(=O)N=C(N(CCO)/N=C/c2ccc(Cl)cc2)c2ccccc21 | 13 | 47* | 6 | x
CCOC(=O)c1sc2nc3c(SCC(=O)O)cc(C(=O)c4ccccc4O)cn3c(=O)c2c1C | 76* | 21 | 2 | x
Cc1ccc(C2=NN(C(=O)CCl)C(c3cccs3)C2)o1 (stereo not given) | 6 | 23 | 18* | 3
